Activity calls are given as the source filed them. Unless noted, no stated cut-off is given here; in the data, active means inhibition above about 30%; inactive means the rest.

Assay [1] is described as follows: HUVEC growth inhibition – cell-based, human, primary screen (AID 575;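 active means viability at or below 30% in both replicate assays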;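 further: 100% = median of untreated cell wells with 0.1% DMSO on each plate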). The settings on record: HUVEC proliferation, CellTiter-Glo luminescence, 72 h; at 10 µM; stronger effect = lower value. The gist of the method:
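Assay system: Primary human umbilical vein endothelial cells | Quantity: 1250 cells per well | Medium: Supplemented EBM, 2% fetal bovine serum | Detection: CellTiter-Glo luminescence measuring cellular ATP | Read-out: % viability vs DMSO wells | Plate: Collagen-coated 384-well format | Times: 72 h exposure, 37 °C, 5% CO2, 30 min RT equilibration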
For orientation: Cellular ATP, detected with luciferase, serves as a proxy for viable cell number.

The nature of assay [2]: H69AR cell proliferation blockers – human, duplicate replicates, primary screen (AID 580;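 active means viability at or under a set limit in both replicates, limit being median viability minus 3 SD, cut at about 48% in these data, passing the limit was not always enough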;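 further: 100% = mean luminescence of untreated wells and 0% = no signal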). The conditions noted are these: H69AR lung tumor cells viability, ATP luminescence, 72 h; at 10 µM; stronger effect = lower value.
Assay [3] is described as follows: MRP1 drug-resistance reversers in H69AR cells – cell-based, doxorubicin co-treatment, pilot screen (AID 601;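 active means viability loss from added drug above about 55%, and viability with drug at most 40%, in both replicates, limit read from the data, passing the limit was not always enough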). The settings on record: CellTiter-Glo, 72 h, at 10 µM; for differential viability (reversal): stronger effect = higher value.
Assay [4] in a line: yeast transport mutant growth inhibition pilot in 384-well plates, post-Golgi transport modulator project (AID 636; in the data active means inhibition above about 31%). The conditions noted are these: absorbance 615 nm, about 18 h, stronger effect = higher value.
The nature of assay [5]: growth suppression of yeast trafficking mutant, preliminary HTS, modulators of trafficking downstream of Golgi apparatus project, 1536-format plate, OD 615 nm (AID 637). The settings on record: yeast transport mutant growth, absorbance 615 nm, 18 h; stronger effect = higher value.
[6] abbreviates: H69AR cells + 2 uM doxorubicin, measured here: viability with 2 uM doxorubicin, stronger effect = lower value.
Setting [7] is: H69AR cells, compound alone cytotoxicity.

On to `CN(CC(=O)Nc1ccccc1Cl)C(=O)COC(=O)CNC(=O)c1ccc(Br)o1`, for which the viability (as a rule, a read-out of living cells in per cent, often relative to untreated cells) in assay [1] is 95.4% (inactive); in assay [2] it was 104% (inactive); in assay [3] (setting [6]) it was 89.5%; in assay [3] (setting [7]), 104%. Also, the differential viability (reversal) in assay [3] (H69AR cells + 2 uM doxorubicin) was 14.3% (inactive). Besides, the results for the inhibition in assay [4] and in assay [5] were 0.39% (inactive) and 5.4% (inactive), respectively.
As for `CCn1nnc(NC(=O)c2ccccc2Br)n1`, the viability was 103% (inactive) in assay [1], 99.9% (inactive) in assay [2], 89.4% in assay [3] (setting [6]) and 99.9% in assay [3] (setting [7]). For the same molecule, the differential viability (reversal) in assay [3] (H69AR cells + 2 uM doxorubicin) is 10.5% (inactive). For the same molecule, the inhibition (commonly the change of the read-out against control, counted positive when it falls) in assay [4] is -8.93% (inactive); in assay [5], 2.86% (inactive).
As to `CCn1c(Cc2ccccc2)nnc1SCC(=O)Nc1nc2ccccc2s1`, the viability in assay [1] was 87.9% (inactive); in assay [2] it was 104% (inactive); in assay [3] (setting [6]) it was 99.9%; in assay [3] (setting [7]), 104%. Moreover, the differential viability (reversal) in assay [3] (H69AR cells + 2 uM doxorubicin) is 4.48% (inactive). Also, the values for the inhibition in assay [4] and in assay [5] were -3.03% (inactive) and 6.51% (inactive), respectively.
In the case of `c1ccc(OCCOc2ncnc3sccc23)cc1`, the viability in assay [1] was 100% (inactive); in assay [2], 98.7% (inactive); in assay [3] (setting [6]), 91.7%; in assay [3] (setting [7]), 98.7%. The differential viability (reversal) in assay [3] (H69AR cells + 2 uM doxorubicin) was 7% (inactive). Besides, the inhibition in assay [4] is -0.26% (inactive); in assay [5] it was -1.75% (inactive).
Take `CSc1ccccc1NC(=O)c1noc2c1CCC2`: the viability was 77.8% (inactive) in assay [1], 90.2% (inactive) in assay [2], 88.5% in assay [3] (setting [6]) and 90.2% in assay [3] (setting [7]). Moreover, the differential viability (reversal) in assay [3] (H69AR cells + 2 uM doxorubicin) is 1.63% (inactive). The results for the inhibition in assay [4] and in assay [5] were -3.38% (inactive) and -3.49% (inactive), respectively.
With `CN(C)C(CNc1nnnn1-c1ccccc1)c1ccco1` (stereo not given), the viability in assay [1] is 79.2% (inactive); in assay [2] it was 77.4% (inactive); in assay [3] (setting [6]), 72.4%; in assay [3] (setting [7]) it was 77.4%. Moreover, the differential viability (reversal) in assay [3] (H69AR cells + 2 uM doxorubicin) was 5% (inactive). In addition, the figures for the inhibition in assay [4] and in assay [5] were -3.77% (inactive) and 1.11% (inactive), respectively.
With `COC(=O)C1=C(C)N(c2ccc(C(=O)OC)cc2)C(=O)C1`, the viability is 86.9% (inactive) in assay [1], 88.8% (inactive) in assay [2], 86% in assay [3] (setting [6]) and 88.8% in assay [3] (setting [7]). In addition, the differential viability (reversal) in assay [3] (H69AR cells + 2 uM doxorubicin) was 2.86% (inactive). Moreover, the values for the inhibition in assay [4] and in assay [5] were -0.39% (inactive) and 1.43% (inactive), respectively.
For the molecule `CC(=O)NC1=NC(=O)/C(=C/N2CCCCC2)S1`, the viability in assay [1] is 99.5% (inactive); in assay [2] it was 95.9% (inactive); in assay [3] (setting [6]), 90.8%; in assay [3] (setting [7]), 95.9%. In addition, in assay [3] (H69AR cells + 2 uM doxorubicin), the differential viability (reversal) was 5.1% (inactive). Moreover, the inhibition in assay [4] is -1.97% (inactive); in assay [5], -2.22% (inactive).
For the molecule `Cc1ccccc1Cn1nc(C)c(NC(=O)c2noc3c2CCCC3)c1C`, the viability in assay [1] was 75.7% (inactive); in assay [2], 97.3% (inactive); in assay [3] (setting [6]), 95%; in assay [3] (setting [7]), 97.3%. Further, the differential viability (reversal) in assay [3] (H69AR cells + 2 uM doxorubicin) was 2.39% (inactive). The inhibition in assay [4] is -3.12% (inactive); in assay [5] it was -10.3% (inactive).
For `CCCn1nc(CC(=O)O)c2ccccc2c1=O`, the viability in assay [1] is 98.2% (inactive); in assay [2], 103% (inactive); in assay [3] (setting [6]), 94.7%; in assay [3] (setting [7]) it was 103%. The differential viability (reversal) in assay [3] (H69AR cells + 2 uM doxorubicin) is 8.11% (inactive). The inhibition in assay [4] is -6.27% (inactive); in assay [5] it was -3.02% (inactive).
Regarding `C=CCn1c(Cc2csc(N)n2)nnc1SCC(=O)OCC`, the viability in assay [1] was 103% (inactive); in assay [2], 91.9% (inactive); in assay [3] (setting [6]), 96.6%; in assay [3] (setting [7]), 91.9%. The differential viability (reversal) in assay [3] (H69AR cells + 2 uM doxorubicin) was -4.66% (inactive). The values for the inhibition in assay [4] and in assay [5] were -2.63% (inactive) and -6.67% (inactive), respectively.
Take `CCCOc1ccc(N2C(=O)CC(SCCN)C2=O)cc1` (stereo not given): the viability in assay [1] is 88.2% (inactive); in assay [2], 108% (inactive); in assay [3] (setting [6]), 100%; in assay [3] (setting [7]), 108%. In assay [3] (H69AR cells + 2 uM doxorubicin), the differential viability (reversal) was 8.12% (inactive). In addition, the inhibition in assay [4] was -5.47% (inactive); in assay [5], -3.02% (inactive).
For the molecule `CCN(CC)CCNC(=O)C1CCN(S(=O)(=O)N2CCCCC2)CC1`, the viability was 100% (inactive) in assay [1], 94.8% (inactive) in assay [2], 94.6% in assay [3] (setting [6]) and 94.8% in assay [3] (setting [7]). Also, the differential viability (reversal) in assay [3] (H69AR cells + 2 uM doxorubicin) was 0.23% (inactive). The inhibition in assay [4] was -3.82% (inactive); in assay [5] it was 0.32% (inactive).
Turning to `CCC1Cc2c(nc3c4c(nc(N5CCOCC5)c(C#N)c24)NC(C)=N3)O1` (stereo not given), the viability in assay [1] was 94% (inactive); in assay [2], 88.3% (inactive); in assay [3] (setting [6]) it was 81.5%; in assay [3] (setting [7]), 88.3%. In addition, in assay [3] (H69AR cells + 2 uM doxorubicin), the differential viability (reversal) was 6.83% (inactive). For the same molecule, the inhibition in assay [4] was -2.99% (inactive); in assay [5] it was 4.76% (inactive).
Consider `COc1ccc(CN(C(=O)CSc2nnc(-c3ccccc3F)o2)c2ccc(F)cc2)cc1`, for which the viability is 101% (inactive) in assay [1], 101% (inactive) in assay [2], 98.8% in assay [3] (setting [6]) and 101% in assay [3] (setting [7]). Besides, in assay [3] (H69AR cells + 2 uM doxorubicin), the differential viability (reversal) was 2.2% (inactive). In addition, the inhibition in assay [4] was -5.2% (inactive); in assay [5], 2.7% (inactive).
For `O=C(CSc1nc2ccc(Cl)cc2[nH]1)NCc1ccco1`, the viability was 74.2% (inactive) in assay [1], 65.4% (inactive) in assay [2], 69.6% in assay [3] (setting [6]) and 65.4% in assay [3] (setting [7]). In addition, the differential viability (reversal) in assay [3] (H69AR cells + 2 uM doxorubicin) is -4.26% (inactive). Also, the inhibition is 0.65% (inactive) in assay [4] and 13.3% (inactive) in assay [5].
As to `CC(C)Cc1nnc(NC(=O)CCC(=O)N2CCOCC2)s1`, the viability is 91.5% (inactive) in assay [1], 96.2% (inactive) in assay [2], 95.9% in assay [3] (setting [6]) and 96.2% in assay [3] (setting [7]). Besides, in assay [3] (H69AR cells + 2 uM doxorubicin), the differential viability (reversal) was 0.305% (inactive). Further, the results for the inhibition in assay [4] and in assay [5] were -4.8% (inactive) and 0.63% (inactive), respectively.
On to `Cc1onc(-c2c(Cl)cccc2Cl)c1C(=O)NCCN1CCOCC1`, for which the viability in assay [1] was 94.9% (inactive); in assay [2], 89.9% (inactive); in assay [3] (setting [6]), 98.7%; in assay [3] (setting [7]), 89.9%. The differential viability (reversal) in assay [3] (H69AR cells + 2 uM doxorubicin) is -8.8% (inactive). Moreover, the inhibition was -3.03% (inactive) in assay [4] and 1.43% (inactive) in assay [5].
Consider `CCCn1cc(C(CC(=O)O)C(=O)O)c2ccccc21` (stereo not given), for which the viability in assay [1] was 92.8% (inactive); in assay [2], 89.1% (inactive); in assay [3] (setting [6]), 93%; in assay [3] (setting [7]), 89.1%. The differential viability (reversal) in assay [3] (H69AR cells + 2 uM doxorubicin) was -3.86% (inactive). Moreover, the inhibition in assay [4] is -7.33% (inactive); in assay [5], 5.24% (inactive).
Regarding `CCOC(=O)c1ccc(NC(=O)Nc2ccn(C)n2)cc1`, the viability in assay [1] is 101% (inactive); in assay [2], 91.2% (inactive); in assay [3] (setting [6]) it was 86.7%; in assay [3] (setting [7]), 91.2%. Moreover, in assay [3] (H69AR cells + 2 uM doxorubicin), the differential viability (reversal) is 4.49% (inactive). The inhibition in assay [4] was -6.27% (inactive); in assay [5] it was 1.75% (inactive).

The values above are taken from PubChem BioAssay.
